Test results as given in ChEMBL document CHEMBL3124798, “Convenient one-pot synthesis, anti-mycobacterial and anticancer activities of novel benzoxepinoisoxazolones and pyrazolones” (Eur J Med Chem, 2014).
≈ marks a conversion by molar mass, not a printed value. Calls of active or inactive are those of the source. The rule behind the calls is not given here.

Experiments:
HeLa [1] = experiment: Cytotoxicity against human HeLa cells after 48 hrs by MTT assay; format: functional, cell-based
Summary of the method: (§1)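 Cells taken from T75 flasks/90 mm dishes when sub-confluent, trypsinized and seeded at 5000–10000 cells/well according to doubling time. Test compounds added after 18 h at four concentrations, in triplicate wells. Incubation 48 h, then MTT (5 mg/mL) for 60 min at 37 °C and the bound dye solubilized. Percent growth taken against control wells. IC50 read from dose-response curves; three independent experiments, mean ± SD.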

A549 = experiment: Cytotoxicity against human A549 cells after 48 hrs by MTT assay; format: functional, cell-based; summary of the method: as §1
HEK293 = experiment: Cytotoxicity against HEK293 cells after 48 hrs by MTT assay; format: cell-based, Homo sapiens; summary of the method: as §1
DU-145 = experiment: Cytotoxicity against human DU145 cells after 48 hrs by MTT assay; format: functional, cell-based; summary of the method: as §1
[2] = tested on: Mycolicibacterium smegmatis; experiment: Antimycobacterial activity against Mycobacterium smegmatis MC2 155 ATCC 14468 after 32 hrs by broth microdilution method; format: functional
Summary of the method: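 M. smegmatis MC² 155 grown overnight to mid-log in Middlebrook 7H9 (0.2% glycerol, 0.1% Tween-80, 10% ADS) at 37 °C, subcultured to OD600 ≈0.3, then diluted 1:1000 into 96-well plates. Final compound levels were […]. Incubated 32 h at 37 °C, turbidity read at OD600, triplicates. GI50 was derived from % growth inhibition. INH/rifampicin positive controls, DMSO and medium-only controls.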

HeLa [3] = experiment: Induction of apoptosis in human HeLa cells assessed as activation of caspase-3 using Ac-DEVD-AMC as substrate at 10 to 25 uM after 48 hrs by fluorescence assay relative to control; format: functional
Summary of the method: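 HeLa cells treated 48 h with compound or DMSO, then lysed in 50 mM HEPES, 5 mM CHAPS, 5 mM DTT, pH 7.5. Lysate incubated with Ac-DEVD-AMC in 20 mM HEPES pH 7.5, 0.1% CHAPS, 2 mM EDTA, 5 mM DTT for 2 h at 37 °C. AMC read at ex/em 380/460 nm and normalized to Bradford protein. Activity expressed as treated relative to mock-treated. Doxorubicin used as positive control.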

HeLa [4] = experiment: Induction of apoptosis in human HeLa cells assessed as activation of caspase-9 using Ac-DEVD-AMC as substrate at 10 to 25 uM after 48 hrs by fluorescence assay relative to control; format: functional
HeLa [5] = experiment: Ratio of IC50 for HEK293 cells to IC50 for human HeLa cells
[6] = Homo sapiens, A549, 48 h, read-out: IC50
[7] = Homo sapiens, HeLa, 48 h, read-out: IC50
[8] = Homo sapiens, HEK293, 48 h, read-out: IC50
[9] = Homo sapiens, DU-145, 48 h, read-out: IC50

| SMILES | IC50 (HeLa [1]; hela) | IC50 (A549; [6]) [µM] | IC50 (HEK293; hek293) | IC50 (DU-145; du-145) | GI50 ([2]; MC2 155 ATCC 14468, 32 h) [µg/mL] | IC50 (A549; a549) | fold change (FC) (HeLa [3]) | IC50 (HeLa [1]; [7]) [µM] | fold change (FC) (HeLa [4]) | IC50 (HEK293; [8]) [µM] | Ratio IC50 (HeLa [5]) | IC50 (DU-145; [9]) [µM] | GI50 [2] |
| --- | --- | --- | --- | --- | --- | --- | --- | --- | --- | --- | --- | --- | --- |
| Cc1ccc(N2N=C3COc4ccc(Br)cc4C=C3C2=O)cc1 | Not Active | 163 | Not Active | Not Active | 42.4 (≈ 115 µM) | – | – | – | – | – | – | – | – |
| O=C1C2=Cc3ccccc3OCC2=NN1c1ccc(F)cc1 | Not Active | – | Not Active | Not Active | 38.7 (≈ 132 µM) | Not Active | – | – | – | – | – | – | – |
| O=C1ON=C2COc3ccc(-c4ccccc4)cc3C=C12 | – | 29.7 | – | – | 9.1 (≈ 32.8 µM) | – | <=40 | 9.03 | 20 | 39.2 | 4 | 28.9 | – |
| Cc1ccc(N2N=C3COc4ccccc4C=C3C2=O)cc1C | Not Active | 84.3 | Not Active | Not Active | 19.4 (≈ 63.6 µM) | – | – | – | – | – | – | – | – |
| COc1cccc2c1C(=O)c1c(O)c3c(c(O)c1C2=O)C[C@@](O)(C(=O)CO)C[C@@H]3O[C@H]1C[C@H](N)[C@H](O)[C@H](C)O1 [DOXORUBICIN] | – | 7.47 | – | – | – | – | – | 6.94 | – | 7.41 | – | 8.19 | – |
| O=C1ON=C2COc3ccc(Br)cc3C=C12 | – | 49.1 | – | – | 28.5 (≈ 102 µM) | – | <=40 | 10.1 | 20 | 48.2 | 4 | 28.8 | – |
| O=C1C2=Cc3ccccc3OCC2=NN1c1ccc(Br)cc1 | Not Active | – | Not Active | – | – | Not Active | – | – | – | – | – | 117 | inactive |
| O=C1C2=Cc3ccccc3OCC2=NN1c1ccccc1 | Not Active | – | Not Active | Not Active | 23.2 (≈ 83.9 µM) | Not Active | – | – | – | – | – | – | – |
| O=C1C2=Cc3cc(-c4ccccc4)ccc3OCC2=NN1c1ccc(Br)cc1 | Not Active | 118 | Not Active | – | – | – | – | – | – | – | – | 140 | inactive |
| Cc1ccccc1N1N=C2COc3ccccc3C=C2C1=O | – | – | – | – | – | Not Active | – | 109 | – | 154 | – | 63.9 | inactive |
| Cc1ccc(N2N=C3COc4ccccc4C=C3C2=O)cc1 | Not Active | – | Not Active | – | 49.3 (≈ 170 µM) | Not Active | – | – | – | – | – | 152 | – |
| CO[C@H]1/C=C/O[C@@]2(C)Oc3c(C)c(O)c4c(O)c(c(/C=N/N5CCN(C)CC5)c(O)c4c3C2=O)NC(=O)/C(C)=C\C=C\[C@H](C)[C@H](O)[C@@H](C)[C@@H](O)[C@@H](C)[C@H](OC(C)=O)[C@@H]1C [RIFAMPIN] | – | – | – | – | 1.04 (≈ 1.26 µM) | – | – | – | – | – | – | – | – |
| Cc1cccc(N2N=C3COc4ccccc4C=C3C2=O)c1 | Not Active | – | Not Active | Not Active | – | Not Active | – | – | – | – | – | – | inactive |
| NNC(=O)c1ccncc1 [ISONIAZID] | – | – | – | – | 7.94 (≈ 57.9 µM) | – | – | – | – | – | – | – | – |
| O=C1ON=C2COc3ccccc3C=C12 | – | – | Not Active | – | 21.4 (≈ 106 µM) | Not Active | – | 85 | – | – | – | 84.8 | – |
| O=C1C2=Cc3cc(-c4ccccc4)ccc3OCC2=NN1c1ccccc1 | Not Active | 117 | Not Active | Not Active | – | – | – | – | – | – | – | – | inactive |
| O=C1C2=Cc3cc(Br)ccc3OCC2=NN1c1ccc(Br)cc1 | Not Active | – | Not Active | Not Active | – | Not Active | – | – | – | – | – | – | inactive |
| O=C1C2=Cc3ccccc3OCC2=NN1c1cccc(F)c1 | – | 179 | Not Active | – | – | – | – | 190 | – | – | – | 97 | inactive |
| COc1ccc2c(c1)C=C1C(=O)N(c3ccc(C)cc3)N=C1CO2 | – | 199 | – | – | – | – | – | 129 | – | 138 | – | 117 | inactive |
| O=C1C2=Cc3ccccc3OCC2=NN1c1ccc(Cl)cc1 | Not Active | 215 | Not Active | – | – | – | – | – | – | – | – | 89.4 | inactive |
| O=C1C2=Cc3cc(Br)ccc3OCC2=NN1c1ccccc1 | Not Active | – | Not Active | – | 11.9 (≈ 33.5 µM) | Not Active | – | – | – | – | – | 123 | – |
| COc1ccc(N2N=C3COc4ccccc4C=C3C2=O)cc1 | – | 133 | Not Active | – | – | – | – | 166 | – | – | – | 67.5 | inactive |
| COc1ccc2c(c1)C=C1C(=O)ON=C1CO2 | – | 46.5 | – | – | – | – | <=40 | 10.1 | 20 | 47.7 | 4 | 33.6 | inactive |
| COc1ccc2c(c1)C=C1C(=O)N(c3ccc(Br)cc3)N=C1CO2 | – | 33.3 | – | Not Active | – | – | – | 180 | – | 161 | – | – | inactive |
| COc1ccc2c(c1)C=C1C(=O)N(c3ccccc3)N=C1CO2 | – | – | Not Active | Not Active | 15.7 (≈ 51.1 µM) | Not Active | – | 167 | – | – | – | – | – |
| O=C1C2=Cc3ccccc3OCC2=NN1c1cccc(Cl)c1 | Not Active | 244 | Not Active | Not Active | – | – | – | – | – | – | – | – | inactive |
| Cc1ccc(N2N=C3COc4ccc(-c5ccccc5)cc4C=C3C2=O)cc1 | – | – | – | – | 34 (≈ 92.8 µM) | Not Active | – | 185 | – | 149 | – | 78.2 | – |
